From ChEMBL document CHEMBL1142696, “Design and synthesis of melanocortin peptides with candidacidal and anti-TNF-alpha properties” (2005)
Non-standard residues stand in square brackets, D forms with d. Residues, ends and D or L forms follow the SMILES beside them. d2Nal = N[C@H](Cc1ccc2ccccc2c1)C(=O)O

Key:
[1] = tested on: Candida albicans; experiment: Inhibition of Candida albicans colony forming units (CFU) at 1e-4 M compound; type: functional
Procedure, shortened: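 Six C. albicans isolates (five clinical, ATCC 24433), grown 48 h at 32 °C in Sabouraud-dextrose broth, washed and held in distilled water. 1 × 10^6 cells exposed to peptide at 10^-4 M final, 2 h at 37 °C; water controls. Diluted, plated on blood agar for 48 h at 37 °C, colonies counted manually. Kill = 100 − (test CFU/control CFU × 100). Triplicates, two independent experiments.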

[2] = tested on: PBMC; experiment: Inhibition of tumor necrosis factor alpha release by endotoxin stimulated human peripheral blood mononuclear cells at 1e-4 M; type: functional
Procedure, shortened: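 Human PBMC from five normal donors, isolated by Ficoll-Hypaque density centrifugation, washed in PBS and kept in RPMI 1640 with HEPES, glutamine, 10% FCS and penicillin/streptomycin. Cells at 2.5 × 10^5 per well were held 24 h at 37 °C, 5% CO2 with E. coli 055:B5 endotoxin 1 ng/mL plus peptide 10^-4 M. Supernatant TNF-α measured by immunoassay; % inhibition versus saline control, mean ± SD.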

| SMILES | Inhibition [1] [%] | Inhibition [2] [%] |
| --- | --- | --- |
| CC(C)[C@H](NC(=O)[C@H](Cc1ccccc1)NC(=O)[C@H](CCCCN)NC(=O)CNC(=O)[C@@H](N)Cc1c[nH]c2ccccc12)C(N)=O (H-WGKFV-NH2) | 5.7 | <10 |
| CC(C)[C@H](NC(=O)[C@H](Cc1ccccc1)NC(=O)[C@H](CCCCN)NC(=O)CNC(=O)[C@H](Cc1c[nH]c2ccccc12)NC(=O)[C@H](CCCNC(=N)N)NC(=O)[C@H](Cc1ccccc1)NC(=O)[C@@H](N)Cc1cnc[nH]1)C(N)=O (H-HFRWGKFV-NH2) | 90.8 | <10 |
| NC(=O)[C@H](Cc1c[nH]c2ccccc12)NC(=O)[C@H](CCCN=C(N)N)NC(=O)[C@@H](Cc1ccc2ccccc2c1)NC(=O)[C@@H](N)Cc1c[nH]cn1 | 43 | 13.9 |
| CC(C)[C@H](NC(=O)[C@@H]1CCCN1C(=O)[C@H](CCCCN)NC(=O)CNC(=O)[C@H](Cc1c[nH]c2ccccc12)NC(=O)[C@H](CCCN=C(N)N)NC(=O)[C@@H](Cc1ccc2ccccc2c1)NC(=O)[C@@H](N)Cc1c[nH]cn1)C(N)=O (H-H[d2Nal]RWGKPV-NH2) | 95.3 | 41.8 |
| CC(C)[C@H](NC(=O)[C@H](Cc1ccccc1)NC(=O)[C@@H](N)CCCCN)C(N)=O (H-Lys-Phe-Val-NH2) | 2.7 | <10 |
| CC(C)[C@H](NC(=O)[C@H](Cc1ccccc1)NC(=O)[C@H](CCCCN)NC(=O)CNC(=O)[C@H](Cc1c[nH]c2ccccc12)NC(=O)[C@H](CCCN=C(N)N)NC(=O)[C@@H](Cc1ccc2ccccc2c1)NC(=O)[C@@H](N)Cc1c[nH]cn1)C(N)=O (H-H[d2Nal]RWGKFV-NH2) | 99.8 | 18.7 |
| CC(C)[C@H](NC(=O)[C@H](Cc1ccccc1)NC(=O)[C@H](CCCCN)NC(=O)CN)C(N)=O (H-GKFV-NH2) | 5 | <10 |
| CC(C)[C@H](NC(=O)[C@H](Cc1ccccc1)NC(=O)[C@H](CCCCN)NC(=O)CNC(=O)[C@H](C)NC(=O)[C@H](CCCN=C(N)N)NC(=O)[C@@H](Cc1ccc2ccccc2c1)NC(=O)[C@@H](N)Cc1c[nH]cn1)C(N)=O | 24.9 | 18.1 |
| CC(C)[C@H](NC(=O)[C@@H]1CCCN1C(=O)[C@H](CCCCN)NC(=O)CNC(=O)[C@H](Cc1c[nH]c2ccccc12)NC(=O)[C@H](CCCN=C(N)N)NC(=O)[C@H](Cc1ccccc1)NC(=O)[C@@H](N)Cc1c[nH]cn1)C(N)=O (H-HFRWGKPV-NH2) | 59.4 | 12.3 |
| CC(C)[C@H](NC(=O)[C@H](Cc1ccccc1)NC(=O)[C@H](CCCCN)NC(=O)CNC(=O)[C@H](Cc1c[nH]c2ccccc12)NC(=O)[C@H](CCCN=C(N)N)NC(=O)[C@H](N)Cc1ccc2ccccc2c1)C(N)=O | 51.4 | <10 |
| CC(C)[C@H](NC(=O)[C@H](Cc1ccccc1)NC(=O)[C@H](CCCCN)NC(=O)CNC(=O)[C@H](Cc1c[nH]c2ccccc12)NC(=O)[C@H](CCCN=C(N)N)NC(=O)[C@H](C)NC(=O)[C@@H](N)Cc1c[nH]cn1)C(N)=O (H-HARWGKFV-NH2) | 49.9 | <10 |
| CC(C)[C@H](NC(=O)[C@H](Cc1ccccc1)NC(=O)[C@H](CCCCN)NC(=O)CNC(=O)[C@H](Cc1c[nH]c2ccccc12)NC(=O)[C@H](C)NC(=O)[C@@H](Cc1ccc2ccccc2c1)NC(=O)[C@@H](N)Cc1c[nH]cn1)C(N)=O | 95.7 | 23 |
| CC(C)[C@H](NC(=O)[C@H](Cc1ccccc1)NC(=O)[C@H](CCCCN)NC(=O)CNC(=O)[C@H](Cc1c[nH]c2ccccc12)NC(=O)[C@H](CCCN=C(N)N)NC(=O)[C@@H](Cc1ccc2ccccc2c1)NC(=O)[C@H](C)N)C(N)=O | 62.8 | <10 |
| CC(C)[C@H](NC(=O)[C@H](Cc1ccccc1)NC(=O)[C@H](CCCCN)NC(=O)CNC(=O)[C@H](Cc1c[nH]c2ccccc12)NC(=O)[C@@H](N)CCCN=C(N)N)C(N)=O (H-RWGKFV-NH2) | 19.3 | <10 |
